Broadly, the IC50 is the concentration that inhibits the measured activity by half.

Calls of active or inactive are those of the source. The rule behind the calls is not given here.

What all share (assay type): functional
Experiment [1] in a line: Antioxidant activity assessed as ABTS radical scavenging activity after 6 mins.
Experiment [2] concerns Radical scavenging activity. The experiment is described as follows: Antioxidant activity assessed as DPPH free radical scavenging activity after 30 mins by spectrophotometric analysis. The essentials: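 Serial dilutions of compound (100 to 3.125 µg/mL) mixed 1:1 with 0.2 mmol/L DPPH in ethanol; ethanol blank, BHT control. A515 read after 0.5 h at 25 °C; IC50 = concentration giving 50% DPPH scavenging; three replicates, mean ± SD.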

Experiment [3] can be described thus: Antioxidant activity assessed as ferric ion reducing activity using ferric-TPTZ by measuring concentration of compound with antioxidant capacity equivalent to ferrous sulfate at 0.5 mmol/L by FRAP assay.
For a further experiment, the system named is Liver. The experiment is described as follows: Antioxidant activity in KM mouse liver microsomes assessed as inhibition of lipid peroxidation after 60 mins. As to conditions: for inhibition: Microsome; for IC50: 1 h. The essentials: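 Liver microsomes from adult male KM mice (8–12 weeks), protein by Bradford, used at 0.67 mg protein/mL with compounds at varying concentrations, 10 mM FeSO₄ and 0.1 mM ascorbic acid in 0.2 M potassium phosphate pH 7.4; 37 °C, 60 min. Stopped with 20% TCA plus 0.67% TBA, heated 100 °C 15 min, centrifuged; MDA-TBA read at 535 nm.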
(Liver microsomes are vesicles of endoplasmic reticulum, rich in cytochrome P450 enzymes.)

The nature of experiment [4]: Antioxidant activity against AAPH-induced DNA breakage in Escherichia coli pBR322 at 100 uM after 1 hr using ethidium bromide staining by agarose gel electrophoresis analysis. An outline of the steps: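 Plasmid pBR322 DNA (4 µg/mL final) exposed to AAPH (4 mM final) in phosphate buffer (8.1 mM Na₂HPO₄, 1.9 mM NaH₂PO₄, 10.0 mM EDTA), 25 µL total; samples and Trolox standard added at 100 µM in DMSO; 37 °C, 1 h. Strand breakage resolved on 1% agarose gel in Tris-acetate-EDTA, 60 V, 100 min.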

Consider `COc1ccccc1NCn1nc(-c2ccc3c(c2)OCCO3)oc1=S`, for which the IC50 in experiment [1] amounted to 6.3 µM; in experiment [2], 28.6 µM. Besides, the Activity in experiment [3] was 335 µM.

For `S=c1oc(-c2ccc3c(c2)OCCO3)nn1CNc1ccccc1Cl`, the IC50 in experiment [1] came to 7.23 µM; in experiment [2], 30.5 µM. The Activity in experiment [3] was found to be 532 µM.

For `S=c1oc(-c2ccc3c(c2)OCCO3)nn1CNc1ccc(Cl)cc1`, the IC50 is 7.27 µM in experiment [1] and 31.3 µM in experiment [2]. In addition, in experiment [3], the Activity worked out at 584 µM.

On to `O=[N+]([O-])c1ccc(NCn2nc(-c3ccc4c(c3)OCCO4)oc2=S)cc1`, for which the IC50 was 9.95 µM in experiment [1] and 47.8 µM in experiment [2]. The Activity in experiment [3] is more than 1000 µM.

Regarding `S=c1oc(-c2ccc3c(c2)OCCO3)nn1CNc1ccc(Cl)cc1Cl`, the IC50 is 8.71 µM in experiment [1] and 43.5 µM in experiment [2]. Further, in experiment [3], the Activity amounted to 593 µM.

Consider `COC(=O)c1ccc2c(c1)OCCO2`, for which the figures for the IC50 in experiment [1] and in experiment [2] were 13.8 µM and 87.4 µM, respectively. In addition, in experiment [3], the Activity is more than 1000 µM.

Turning to `Fc1ccc(NCn2nc(-c3ccc4c(c3)OCCO4)oc2=S)cc1`, the IC50 in experiment [1] came out at 6.48 µM; in experiment [2], 29.3 µM. In addition, in experiment [3], the Activity was found to be 300 µM.

Take `S=c1oc(-c2ccc3c(c2)OCCO3)nn1CNc1ccccc1Br`: the values for the IC50 in experiment [1] and in experiment [2] were 12.7 µM and 36.1 µM, respectively. Moreover, the Activity in experiment [3] is 440 µM.

Take `O=[N+]([O-])c1ccc(NCn2nc(-c3ccc4c(c3)OCCO4)oc2=S)c(Cl)c1`: the IC50 in experiment [1] amounted to 8.66 µM; in experiment [2], 83.4 µM. Further, the inhibition result in the experiment with Liver was “Active”. Besides, in experiment [3], the Activity was more than 1000 µM. Besides, in experiment [4], the result was Active.

For `Fc1cccc(NCn2nc(-c3ccc4c(c3)OCCO4)oc2=S)c1`, the IC50 was found to be 6.62 µM in experiment [1] and 35.6 µM in experiment [2]. In experiment [3], the Activity was 398 µM.

Regarding `Fc1ccccc1NCn1nc(-c2ccc3c(c2)OCCO3)oc1=S`, the IC50 in experiment [1] was determined as 6.39 µM; in experiment [2], 37.3 µM. In addition, the Activity in experiment [3] turned out to be 522 µM.

Take `Fc1cc(NCn2nc(-c3ccc4c(c3)OCCO4)oc2=S)cc(F)c1F`: the values for the IC50 (in experiment [1]; in experiment [2]; with Liver) were 2.92 µM, 19.6 µM and 110 µM, respectively. The Activity in experiment [3] turned out to be 240 µM. Also, in experiment [4], the result was Active.

As for `S=c1oc(-c2ccc3c(c2)OCCO3)nn1CNc1cccc(Br)c1`, the IC50 is 10.8 µM in experiment [1] and 51 µM in experiment [2]. In addition, in experiment [3], the Activity was more than 1000 µM.

For `S=c1oc(-c2ccc3c(c2)OCCO3)nn1CNc1cccc(Cl)c1`, the IC50 amounted to 6.22 µM in experiment [1] and 22.8 µM in experiment [2]. Besides, the Activity in experiment [3] came to 846 µM.

Consider `O=[N+]([O-])c1cccc(NCn2nc(-c3ccc4c(c3)OCCO4)oc2=S)c1`, for which the IC50 in experiment [1] turned out to be 8.87 µM; in experiment [2], 38.3 µM. Further, the inhibition result in the experiment with Liver is “Active”. For the same molecule, the Activity in experiment [3] was more than 1000 µM. Further, the result in experiment [4] was Active.

`Cc1ccc(NCn2nc(-c3ccc4c(c3)OCCO4)oc2=S)cc1`: the results for the IC50 in experiment [1] and in experiment [2] were 5.7 µM and 25.2 µM, respectively. In addition, in experiment [3], the Activity was determined as 434 µM.

As for `Cc1cc(C(C)(C)C)c(O)c(C(C)(C)C)c1` [BUTYLATED HYDROXYTOLUENE], the IC50 in experiment [1] is 7.57 µM; in experiment [2], 43.8 µM. In experiment [3], the Activity was 546 µM.

Take `S=c1oc(-c2ccc3c(c2)OCCO3)nn1CNC1CCCCC1`: the values for the IC50 in experiment [1] and in experiment [2] were 18.4 µM and 94.4 µM, respectively. In addition, in experiment [3], the Activity was more than 1000 µM.

On to `Cc1ccccc1NCn1nc(-c2ccc3c(c2)OCCO3)oc1=S`, for which the IC50 in experiment [1] was determined as 3.45 µM; in experiment [2] it was 36.3 µM. For the same molecule, the inhibition entry in the experiment with Liver is “Active”. Moreover, in experiment [3], the Activity stood at 292 µM. The outcome in experiment [4] was Active.

As for `S=c1[nH]nc(-c2ccc3c(c2)OCCO3)o1`, the IC50 was 10.6 µM in experiment [1] and 63.9 µM in experiment [2]. For the same molecule, in experiment [3], the Activity is 612 µM.

Take `S=c1oc(-c2ccc3c(c2)OCCO3)nn1CNc1ccc(Cl)c(Cl)c1`: the IC50 in experiment [1] was 6.84 µM; in experiment [2], 36.2 µM. Besides, the Activity in experiment [3] stood at 763 µM.

In the case of `CCOc1ccccc1NCn1nc(-c2ccc3c(c2)OCCO3)oc1=S`, the values for the IC50 in experiment [1] and in experiment [2] were 5.28 µM and 22.4 µM, respectively. The Activity in experiment [3] is 422 µM.

Turning to `FC(F)(F)c1ccccc1NCn1nc(-c2ccc3c(c2)OCCO3)oc1=S`, the IC50 in experiment [1] was found to be 9.22 µM; in experiment [2], 68.3 µM. Further, the Activity in experiment [3] is more than 1000 µM.

On to `S=c1oc(-c2ccc3c(c2)OCCO3)nn1CNc1ccc(Br)cc1`, for which the IC50 in experiment [1] is 14.7 µM; in experiment [2] it was 71.3 µM. Besides, in experiment [3], the Activity came to 531 µM.

With `COc1ccc(NCn2nc(-c3ccc4c(c3)OCCO4)oc2=S)cc1`, the half-maximal inhibitory concentration (IC50) in experiment [1] amounted to 5.83 µM; in experiment [2] it was 31.8 µM. In addition, the Activity in experiment [3] was determined as 493 µM.

As for `FC(F)(F)c1cc(NCn2nc(-c3ccc4c(c3)OCCO4)oc2=S)cc(C(F)(F)F)c1`, the figures for the IC50 in experiment [1] and in experiment [2] were 9.32 µM and 89.3 µM, respectively. The Activity in experiment [3] is more than 1000 µM.

For `FC(F)(F)c1cccc(NCn2nc(-c3ccc4c(c3)OCCO4)oc2=S)c1`, the half-inhibitory concentration (IC50) turned out to be 7.62 µM in experiment [1] and 35.5 µM in experiment [2]. In addition, the Activity in experiment [3] was more than 1000 µM.

Consider `S=c1[nH]nc(-c2ccccc2)o1`, for which the IC50 in experiment [1] worked out at 10.9 µM; in experiment [2] it was 89.8 µM. Besides, the Activity in experiment [3] was more than 1000 µM.

On to `Cc1c(C)c2c(c(C)c1O)CCC(C)(C(=O)O)O2` (stereo not given) [TROLOX], for which the IC50 in experiment [1] came to 6.19 µM; in experiment [2], 30.2 µM; in the experiment on Liver it was 183 µM. Besides, the Activity in experiment [3] was found to be 294 µM.

Consider `S=c1oc(-c2ccc3c(c2)OCCO3)nn1CNc1cc(Cl)ccc1Cl`, for which the IC50 in experiment [1] worked out at 5.42 µM; in experiment [2], 35.1 µM. The Activity in experiment [3] came to 899 µM.

`O=[N+]([O-])c1ccccc1NCn1nc(-c2ccc3c(c2)OCCO3)oc1=S`: the IC50 in experiment [1] stood at 10.9 µM; in experiment [2] it was 47.8 µM. For the same molecule, in the experiment on Liver, the inhibition result is “Active”. Besides, the Activity in experiment [3] is more than 1000 µM. Moreover, in experiment [4], the outcome was Active.

As for `S=c1oc(-c2ccc3c(c2)OCCO3)nn1CNc1ccc(Br)cc1Br`, the IC50 in experiment [1] was 6.41 µM; in experiment [2] it was 35.9 µM. Also, the Activity in experiment [3] was more than 1000 µM.

In the case of `Fc1cccc(F)c1NCn1nc(-c2ccc3c(c2)OCCO3)oc1=S`, the IC50 is 3.32 µM in experiment [1] and 21.8 µM in experiment [2]. The inhibition entry in the experiment on Liver was “Active”. Besides, in experiment [3], the Activity is 268 µM. Further, in experiment [4], the outcome was Active.

`CCCCCCCCCCCCCCCCNCn1nc(-c2ccc3c(c2)OCCO3)oc1=S`: the results for the IC50 in experiment [1] and in experiment [2] were 22.9 µM and 108 µM, respectively. Further, the Activity in experiment [3] was more than 1000 µM.

Consider `S=c1oc(-c2ccc3c(c2)OCCO3)nn1CNc1ccccc1`, for which the IC50 worked out at 5.14 µM in experiment [1] and 32.6 µM in experiment [2]. In the experiment on Liver, the inhibition result was “Active”. Moreover, the Activity in experiment [3] was determined as 735 µM. For the same molecule, the outcome in experiment [4] was Active.
